Series [1] addresses Heat shock protein HSP 90-alpha (Homo sapiens, UniProt P07900). Description: Displacement of GM-FITC from full-length recombinant human Hsp90-alpha after 4 hrs by fluorescence polarization assay. For orientation: In fluorescence polarisation assays a small probe gives low polarisation when free and higher when bound to something large.
For a further series, the system named is NCI-H460. Put plainly: Cytotoxicity against human NCI-H460 cells assessed as growth inhibition after 72 hrs by SRB assay. As to conditions: NCI-H460, 72 h. It is filed as functional, cell-based. The method in brief: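 NCI-H460 cells grown in RPMI-1640 with 10% heat-inactivated FBS, seeded at about 10% confluence and allowed 24 h recovery. Exposed to graded drug concentrations or solvent for 72 h. Surviving fraction measured by sulforhodamine B. IC50 is the concentration giving a 50% drop in cell number vs vehicle, from dose-response curve fitting; mean of n=4 with SD.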
Background: The SRB assay estimates cell density from bound dye.

Series [2] deals with Heat shock protein HSP 90-beta (Homo sapiens) (UniProt P08238). Put plainly: Inhibition of HSP90 in human A431 cells overexpressing EGFR assessed as downregulation of EGFR protein expression after 24 hrs by Western blot analysis. It is filed as cell-based. As to conditions: A-431. The method in brief: (§1)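 A431 cells treated 24 h after seeding for 24 h over a concentration range; 17-DMAG 0.2 µM as reference. Cells lysed in RIPA buffer with protease and phosphatase inhibitors, protein measured by Bradford. Equal protein run on SDS-PAGE and blotted to nitrocellulose, then probed for EGFR, Cdk4, Akt, Hsp70 and actin. ECL detection; densitometry normalized to β-actin. Run at least twice.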

Series [3] shares this target. Description: Inhibition of HSP90 in human A431 cells overexpressing EGFR assessed as downregulation of CDK4 protein expression after 24 hrs by Western blot analysis. The class given is cell-based. The settings on record: A-431. In short, it runs like this: as §1
(In general: Immunoblotting shows a protein as a band on a membrane.)

Series [4] has the same target. Description: Inhibition of HSP90 in human A431 cells overexpressing EGFR assessed as downregulation of AKT protein expression after 24 hrs by Western blot analysis. It is filed as cell-based. As to conditions: A-431. In short, it runs like this:
as §1

The target is the same in series [5]. Description: Inhibition of HSP90 in human A431 cells overexpressing EGFR assessed as induction of HSP70 protein expression after 24 hrs by Western blot analysis. The class given is cell-based. As to conditions: A-431. In short, it runs like this:
as §1

The test system of a further series is A-431. Description: Antitumor activity against human A431 cells overexpressing EGFR xenografted in CD-1 nude mouse assessed as tumor growth inhibition at 8 mg/kg, ip administered as q4d/week for 2 weeks starting 3 days after tumor injection measured on day 5 post last dose relative to vehicle-treated control. It is filed as functional. As to conditions: A-431, ip, route intraperitoneal, read-out: TGI. In short, it runs like this: (§2)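 Female athymic nude mice, 5-6 weeks old, inoculated s.c. in right flank with 5 × 10^6 exponentially growing tumor cells. Intraperitoneal dosing in 10 mL/kg, starting 3 days post-implant. Tumor volume = d²·D/2 from calipered shortest and longest diameters, measured biweekly. TVI% = 100 − (mean TV treated/mean TV control × 100), scored 5 days after last dose. Mann-Whitney test vs vehicle group; 8 mice per group.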

Series [6] is described as follows: Antitumor activity against human GTL16 cells overexpressing c-Met xenografted in CD-1 nude mouse assessed as tumor growth inhibition at 5 mg/kg, ip administered as q4d/week for 2 weeks starting 3 days after tumor injection measured on day 5 post last dose relative to vehicle-treated control. The class given is functional. As to conditions: GTL 16, ip, route intraperitoneal, read-out: TGI. The method in brief: as §2

In series [7] the test system is Mus musculus. Put plainly: Toxicity in CD-1 nude mouse xenografted with human A431 cells overexpressing EGFR assessed as body weight loss at 8 mg/kg, ip administered as q4d/week for 2 weeks starting 3 days after tumor injection measured on day 5 post last dose relative to vehicle-treated control. The class given is organism-based, A-431. More on the design: dose 8 mg/kg, route intraperitoneal. As to conditions: in vivo. The method in brief: (§3)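 Female athymic nude mice carrying s.c. xenografts, dosed i.p. (mg/10 mL/kg per administration) starting 3 days after tumor injection. BWL% = 100 − (mean BW day x/mean BW day 1 × 100), day 1 being the first treatment day. Maximum BWL% recorded. Lethal toxicity counted as deaths before the first control death.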

Series [8] concerns Mus musculus. Put plainly: Toxicity in CD-1 nude mouse xenografted with human GTL16 cells overexpressing c-Met assessed as body weight loss at 5 mg/kg, ip administered as q4d/week for 2 weeks starting 3 days after tumor injection measured on day 5 post last dose relative to vehicle-treated control. The class given is organism-based. On the set-up: dose 5 mg/kg, route intraperitoneal. The settings on record: in vivo. The method in brief:
as §3

Series [9] deals with Mus musculus. Put plainly: Toxicity in CD-1 nude mouse xenografted with human A431 cells overexpressing EGFR assessed as mortality at 8 mg/kg, ip administered as q4d/week for 2 weeks starting 3 days after tumor injection measured on day 5 post last dose relative to vehicle-treated control. The class given is organism-based, A-431. More on the design: dose 8 mg/kg, route intraperitoneal. As to conditions: in vivo. The method in brief:
(§4)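 S.c. right-flank xenografts, 5 × 10^6 cells, in female athymic nude mice 5-6 weeks old. Intraperitoneal dosing in 10 mL/kg from day 3 post-implant. Lethal toxicity counted as deaths in treated mice occurring before the first control mouse died, reported as dead/treated (8 per group). Body weight loss was also tracked from the first treatment day.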

Series [10] relates to Mus musculus. Put plainly: Toxicity in CD-1 nude mouse xenografted with human GTL16 cells overexpressing c-Met assessed as mortality at 5 mg/kg, ip administered as q4d/week for 2 weeks starting 3 days after tumor injection measured on day 5 post last dose relative to vehicle-treated control. The class given is organism-based. More on the design: dose 5 mg/kg, route intraperitoneal. As to conditions: in vivo. The method in brief:
as §4

Series [11] deals with Mus musculus. Put plainly: In vivo inhibition of HSP90 in human A431 cells overexpressing EGFR xenografted in CD-1 nude mouse assessed as downregulation of EGFR protein expression at 8 mg/kg, ip administered as q4d/week for 2 weeks starting 3 days after tumor injection measured at 2 hrs post last dose by Western blot analysis. It is filed as functional, organism-based. More on the design: dose 8 mg/kg. As to conditions: A-431. The method in brief: (§5)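 Nude-mouse s.c. xenografts given i.p. compound from day 3. Tumors excised 2 h (A431) or 6 h (GTL-16) after last dose and homogenized in tissue protein extraction reagent with 10 µg/ml protease inhibitor cocktail. Whole lysates analysed by Western blot with actin as loading control; two tumor samples per group shown.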

Series [12] relates to Mus musculus. Description: In vivo inhibition of HSP90 in human A431 cells overexpressing EGFR xenografted in CD-1 nude mouse assessed as downregulation of AKT protein expression at 8 mg/kg, ip administered as q4d/week for 2 weeks starting 3 days after tumor injection measured at 2 hrs post last dose by Western blot analysis. More on the design: dose 8 mg/kg. The settings on record: A-431. The class given is functional, organism-based. The method in brief: as §5

In series [13] the test system is Mus musculus. Put plainly: In vivo inhibition of HSP90 in human A431 cells overexpressing EGFR xenografted in CD-1 nude mouse assessed as downregulation of CDK4 protein expression at 8 mg/kg, ip administered as q4d/week for 2 weeks starting 3 days after tumor injection measured at 2 hrs post last dose by Western blot analysis. The class given is functional, organism-based. As to conditions: A-431. More on the design: dose 8 mg/kg. The method in brief:
as §5

For series [14], the system named is Mus musculus. Description: In vivo inhibition of HSP90 in human A431 cells overexpressing EGFR xenografted in CD-1 nude mouse assessed as induction of HSP70 protein expression at 8 mg/kg, ip administered as q4d/week for 2 weeks starting 3 days after tumor injection measured at 2 hrs post last dose by Western blot analysis. It is filed as functional, organism-based. On the set-up: dose 8 mg/kg. As to conditions: A-431. In short, it runs like this:
as §5

The subject of series [15] is Mus musculus. Put plainly: In vivo inhibition of HSP90 in human GTL16 cells overexpressing c-Met xenografted in CD-1 nude mouse assessed as downregulation of c-Met protein expression at 8 mg/kg, ip administered as q4d/week for 2 weeks starting 3 days after tumor injection measured at 6 hrs post last dose by Western blot analysis. The class given is functional, organism-based. On the set-up: dose 8 mg/kg. The method in brief: as §5

Series [16] relates to Mus musculus. Put plainly: In vivo inhibition of HSP90 in human GTL16 cells overexpressing c-Met xenografted in CD-1 nude mouse assessed as downregulation of AKT protein expression at 8 mg/kg, ip administered as q4d/week for 2 weeks starting 3 days after tumor injection measured at 6 hrs post last dose by Western blot analysis. It is filed as functional, organism-based. On the set-up: dose 8 mg/kg. In short, it runs like this:
as §5

Series [17] relates to Mus musculus. Put plainly: In vivo inhibition of HSP90 in human GTL16 cells overexpressing c-Met xenografted in CD-1 nude mouse assessed as downregulation of CDK4 protein expression at 8 mg/kg, ip administered as q4d/week for 2 weeks starting 3 days after tumor injection measured at 6 hrs post last dose by Western blot analysis. It is filed as functional, organism-based. More on the design: dose 8 mg/kg. In short, it runs like this:
as §5

The subject of series [18] is Mus musculus. Put plainly: In vivo inhibition of HSP90 in human GTL16 cells overexpressing c-Met xenografted in CD-1 nude mouse assessed as induction of HSP70 protein expression at 8 mg/kg, ip administered as q4d/week for 2 weeks starting 3 days after tumor injection measured at 6 hrs post last dose by Western blot analysis. It is filed as functional, organism-based. On the set-up: dose 8 mg/kg. The method in brief:
as §5

SMILES strings stand for the structures. Activity calls are given as the source filed them. The calls are words filed in the database; no cut-off is given here.

By IC50 is commonly meant the point on the concentration scale where inhibition reaches its midpoint.

Sequence of Heat shock protein HSP 90-beta (Homo sapiens) (P08238 whole entry): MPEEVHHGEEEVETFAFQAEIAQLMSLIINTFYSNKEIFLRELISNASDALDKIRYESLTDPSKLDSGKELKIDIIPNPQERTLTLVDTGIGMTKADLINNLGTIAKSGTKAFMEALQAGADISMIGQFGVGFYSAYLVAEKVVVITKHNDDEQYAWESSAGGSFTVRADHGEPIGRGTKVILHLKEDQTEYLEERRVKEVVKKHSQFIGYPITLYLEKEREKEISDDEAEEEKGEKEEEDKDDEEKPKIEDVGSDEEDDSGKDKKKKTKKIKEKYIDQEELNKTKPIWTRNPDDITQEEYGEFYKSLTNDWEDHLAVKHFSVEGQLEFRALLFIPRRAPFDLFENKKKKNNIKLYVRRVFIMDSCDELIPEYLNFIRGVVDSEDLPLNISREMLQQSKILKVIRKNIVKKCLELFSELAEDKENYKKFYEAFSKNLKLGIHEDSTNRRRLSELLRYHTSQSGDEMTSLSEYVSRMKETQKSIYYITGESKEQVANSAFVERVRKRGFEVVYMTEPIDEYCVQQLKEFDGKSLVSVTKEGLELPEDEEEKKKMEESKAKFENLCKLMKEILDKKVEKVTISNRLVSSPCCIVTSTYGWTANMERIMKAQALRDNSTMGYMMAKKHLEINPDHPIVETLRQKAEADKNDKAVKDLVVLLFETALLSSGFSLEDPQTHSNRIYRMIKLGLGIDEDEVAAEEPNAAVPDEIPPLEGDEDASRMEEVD

Take `CCNC(=O)c1nnn(-c2cc(C(C)C)c(O)cc2O)c1-c1ccc(CN2CCCC(O)C2)cc1` (stereo not given): the figures for the IC50 (in [1]; in the series on NCI-H460) were 0.023 µM and 0.062 µM, respectively. The inhibition result in series [2], in series [3], in [4] and in series [5] was “Dose-dependent effect” throughout. In the series on A-431, the inhibition in vivo at 8 mg/kg was 45%. Also, in [6], the inhibition in vivo at 5 mg/kg turned out to be 42%. The values for the Imax in the series on Mus musculus [7] and in the series on Mus musculus [8] were 7% and 17%, respectively. The Activity result in the series with Mus musculus [9] and in the series with Mus musculus [10] was “Non-toxic” throughout. Moreover, the inhibition result with Mus musculus [11], in the series on Mus musculus [12], in the series on Mus musculus [13], in the series with Mus musculus [14], in the series with Mus musculus [15] and in the series with Mus musculus [16] was “Active” in each case. In addition, the inhibition result with Mus musculus [17] and in the series on Mus musculus [18] was “Active” throughout.

Source of the values: ChEMBL document CHEMBL3232837, “Synthesis and evaluation of new Hsp90 inhibitors based on a 1,4,5-trisubstituted 1,2,3-triazole scaffold” (J Med Chem, 2014).
